Here are results for one compound from PMC10276036 (International Journal for Parasitology: Drugs and Drug …, 2023).

Series [1] deals with amastigote stage of T. cruzi. Nature of the series: Activity against amastigote stage. Format: cell-based, Trypanosoma cruzi. The conditions noted are these: CC50/IC50, murine macrophages vs amastigotes.
Series [2] in a line: Cytotoxicity on murine cells. Format: cell-based. The conditions noted are these: mouse, J774A.1 macrophages. In outline:
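J774A.1 macrophages, maintained in DMEM + 10% FBS at 37 °C and 5% CO2, seeded at 10^4/well and left until fully adherent. Serial dilutions of test compound were then added in RPMI 1640 instead of DMEM, whose colour disturbs alamarBlue fluorescence. After 24 h at 37 °C and 5% CO2, alamarBlue fluorescence was read.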

Series [3] concerns epimastigotes of Trypanosoma cruzi (Y strain). Nature of the series: Activity against epimastigote stage. Format: cell-based. The conditions noted are these: CC50/IC50, murine macrophages vs epimastigotes. In outline: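 Y-strain epimastigotes, maintained in LIT + 10% FBS at 26 °C, seeded at 10^5/well with serial dilutions of test compound and 10% alamarBlue. After 3 days (exponential growth), fluorescence was read and dying parasites were confirmed by microscopy. IC50 came from nonlinear regression. CC50 came from the J774A.1 alamarBlue assay, and SI = CC50/IC50.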

Regarding `O=C(Cn1ccnc1[N+](=O)[O-])NCc1ccccc1` [BENZ, benznidazole], the “Selectivity index against amastigote stage” value in series [1] was found to be 149.8. Also, it took 399.9 ± 1.4 µM to reach half-maximal cytotoxicity in series [2] (CC50 at 24 h). The “Selectivity index (SI) against epimastigote stage” value in series [3] came to 57.8.
